Screens: PubChem BioAssay, several laboratories
Sampled rows, rich in hits. Any-hit rate of the full collection: about 3.1%.
PAFAH1B2 inh: inhibitors of human PAFAH1B2; P68402; recombinant PAFAH1B2, FP-rhodamine activity probe, fluorescence polarization; inhibition, % at 3.39 µM; 340,000 compounds, 1.2% hits; AID 492953;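 active means inhibition above the mean of all tested compounds plus 3 SD, cut at about 24% in these data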;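 further: 0% = enzyme with DMSO and 100% = wells lacking PAFAH1B2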
Apaf1 inhib: blocks human Apaf-1 apoptosome activity; O14727; reconstituted apoptosome caspase-3 activity, DEVD-Rh110 fluorescence; inhibition, % at 20 µM; 330,000 compounds, 0.71% hits; AID 489030; active means inhibition of at least 40% at 20 µM;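 further: plate controls were DMSO wells for no effect and DEVD-CHO caspase inhibitor wells for full effect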
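Assay system – apoptosome proteins · Medium – Hepes buffer, pH 7.5 · Also added – cytochrome c with DEVD-Rh110 · Timing – 30 min compound preincubation, 50 min activation, room temperature · Detection – Rh110 fluorescence, excitation 480 nm, emission 540 nm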
pPAFAH inh: inhibitors of human plasma PAF acetylhydrolase (pPAFAH); AID 463082; inhibition, % at 3.39 µM; recombinant pPAFAH, FP-rhodamine probe fluorescence polarization; Q13093; 330,000 compounds, 1.5% hits;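 active means inhibition above the mean inhibition across the screen plus 3 SD, cut at about 25% in these data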;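 further: inhibitors block binding of the rhodamine activity-based probe so polarization drops; 0% = enzyme with DMSO and 100% = wells lacking pPAFAH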
PAFAH2 inh: PAFAH2 (human) inhibition | Q99487 | AID 492956 | inhibition, % at 3.39 µM | 340,000 compounds, 0.99% hits | recombinant PAFAH2, FP-rhodamine activity probe, fluorescence polarization;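 active means inhibition above the mean over all tested compounds plus 3 SD, cut at about 30% in these data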;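 further: inhibitors block probe labeling of enzyme so polarization drops; 0% = enzyme with DMSO and 100% = wells lacking PAFAH2 protein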
PAFAH1B3 inh: blocks human PAF acetylhydrolase 1B catalytic subunit 3; Q15102; recombinant PAFAH1B3, FP-rhodamine probe, fluorescence polarization; inhibition, % at 3.39 µM; 340,000 compounds, 0.28% hits; AID 492972;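 active means inhibition above the screen-wide average of all tested compounds plus 3 SD, cut at about 25% in these data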;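 further: 0% = enzyme with DMSO only and 100% = wells lacking PAFAH1B3 protein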
Target sequence (Q15102 whole entry, looked up): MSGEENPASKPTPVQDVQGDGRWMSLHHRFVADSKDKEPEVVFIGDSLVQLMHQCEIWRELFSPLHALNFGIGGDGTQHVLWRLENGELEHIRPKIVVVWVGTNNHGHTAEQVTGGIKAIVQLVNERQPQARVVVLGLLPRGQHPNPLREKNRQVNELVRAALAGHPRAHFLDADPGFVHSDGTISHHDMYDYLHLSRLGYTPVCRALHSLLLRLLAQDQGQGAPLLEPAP
Active calls of the source: *; / = not tested or not shown.

SMILES	PAFAH1B2 inh	Apaf1 inhib	pPAFAH inh	PAFAH2 inh	PAFAH1B3 inh
CC1(C)C/C(=N\NC(=S)Nc2ccccc2F)c2cc(O)ccc2O1	15	4	10	11	12
O=S(=O)(Nc1ncccn1)c1ccc(NC(=S)NCCc2ccc(Cl)cc2)cc1	44*	-1	1	0	-3
O=C(NCCCNc1ccc(C(F)(F)F)cc1[N+](=O)[O-])c1ccc(Cl)cc1	29*	-2	10	-2	6
COCc1ccc(-c2c(-c3ccsc3)sc3ccccc23)cc1	-1	3	25*	3	12
CC(C)NC(=O)COC(=O)c1ccc(Oc2ccccc2)cc1	4	6	26*	67*	7
CC(=O)C1CCC2C3CC=C4CC(SC(=N)N)CCC4(C)C3CCC12C (configuration not stated)	-2	/	/	-4	2
CC[C@]12c3[nH]c4ccccc4c3CCN1C(=O)C(CC(=O)NCCCn1ccnc1)C[C@@H]2C(=O)N1CCN(C(=O)c2ccco2)CC1 (some centres not stated)	6	11	-2	-4	4
FC(F)(F)C(F)(F)c1nnc2ccc(-n3ccnc3)nn12	-3	0	3	-5	4
O=C(CCNS(=O)(=O)c1ccccc1)NCCCSc1ccccc1	36*	12	4	5	6
CCN1CCN(C(c2cccs2)C(C)NC(=S)NC2CCCCC2)CC1 (configuration not stated)	1	3	34*	-3	7
Cc1cc(C)cc(NS(=O)(=O)c2ccc(NC(=O)C3CCCCC3C(=O)O)cc2)c1 (configuration not stated)	-1	2	28*	-3	-8
CSc1ccc(CCNC(=O)c2ccc(CS(=O)Cc3ccc(Cl)cc3)o2)cc1 (configuration not stated)	6	14	30*	-2	4
COc1ccc(CCNC(=O)c2ccc3c(c2)NC(=O)C(CSCc2cc(C)ccc2C)N3)cc1OC (configuration not stated)	/	6	-1	/	/
CC1(C)CC=CC(COC(=O)c2ccccc2C(=O)O)C1 (configuration not stated)	29*	/	/	23	7
O=C(NCCCN1CCOCC1)c1ccc(Cl)c([N+](=O)[O-])c1	/	-23	5	/	/
NC(=O)c1c(NC(=O)c2ccc(N3C(=O)CCC3=O)cc2)sc2c1CCCC2	-1	-1	8	3	3
CN1CSC2=C(C#N)C(c3cccc(OCc4ccccc4)c3)CC(=O)N2C1 (configuration not stated)	7	14	16	32*	7
COCCn1c(C)c(C)c(S(=O)(=O)c2ccccc2)c1N	41*	13	13	59*	41*
C[C@H](NC(=O)CCCOc1ccc(Cl)cc1Cl)c1nnc2ccccn12	7	-10	6	2	1
CC(C)(C)c1ccc(OCC(=O)N2CCN(c3ccccn3)CC2)cc1	16	15	16	6	5
CCCCCCC(=O)N/N=C/c1ccc(Br)cc1	3	17	5	-1	-1
COc1ccc2c(CC(=O)NCc3ccc4c(c3)OCO4)coc2c1	3	8	32*	-1	-13
COc1cc(/C=N/NC(=O)c2ccc(COc3ccccc3Cl)o2)cc(Br)c1O	3	4	32*	-1	13
Cc1cc(C)c(S(=O)(=O)Nc2ncn[nH]2)cc1C	7	0	-5	8	-2
O=C(CSc1ccc(Cl)cc1)Nc1ccc(N2CCN(C(=O)c3ccco3)CC2)cc1	26*	14	20	11	1
SMILES	PAFAH1B2 inh	Apaf1 inhib	pPAFAH inh	PAFAH2 inh	PAFAH1B3 inh
CCC(=O)NC(c1cccs1)c1cc([N+](=O)[O-])c2cccnc2c1O (configuration not stated)	2	30	23	10	0
Cc1nn(-c2ncc(C(F)(F)F)cc2Cl)c(=O)n1-c1c(F)cccc1F	-2	10	30*	7	8
COc1cc(NS(=O)(=O)c2cc(NC(C)=O)ccc2OC)c(OC)cc1NC(=O)c1ccccc1	6	/	/	4	8
CC1(c2ccc(OC(F)F)cc2)NC(=O)N(CC(=O)Nc2ccc3[nH]c(=O)[nH]c3c2)C1=O (configuration not stated)	2	-6	28*	1	0
Cc1ccc(C)c(OCCC(=O)N2CCN(S(=O)(=O)c3cc(C)ccc3C)CC2)c1	8	14	5	3	6
COc1ccc(NC(=O)COC(=O)CC2CC3CCC2C3)c([N+](=O)[O-])c1 (configuration not stated)	7	13	33*	54*	3
Cc1[nH]n(-c2ccccc2)c(=O)c1C(c1ccc(O)c([N+](=O)[O-])c1)c1c(C)[nH]n(-c2ccccc2)c1=O	0	87*	1	2	8
COc1ccc(C(=O)OCC(N)=O)cc1[N+](=O)[O-]	1	1	-2	-1	10
